What was measured:
[1] = target: Sigma non-opioid intracellular receptor 1 (Cavia porcellus, UniProt Q60492); assay: Displacement of [3H](+)-pentazocine from sigma 1 receptor in guinea pig brain membrane; type: cell membranes
In short: (§1)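 Guinea pig brain membranes, incubated in duplicate for 2 h at 25 °C in Tris-HCl pH 8.0. Benzamide 10⁻¹⁰ to […] against 2 nM [³H]-(+)-pentazocine (σ₁) or 2 nM [³H]DTG plus 100 nM (+)-pentazocine (σ₂). Nonspecific binding defined with 1 µM haloperidol. GF/B filtration, bound activity by β-scintillation counting, giving IC50 then Ki. Full curves run only where 10⁻⁵ M inhibited >90%.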

[2] = Displacement of [3H]DTG from sigma 2 receptor in guinea pig brain membrane; type: cell membranes, Cavia porcellus; in short: as §1
[3] = Lipophilicity, log P at pH 7.5; type: physicochemical; conditions: buffer
Lung [4] = assay: Biodistribution in lung of B16F0 tumor bearing C57BL/6J mouse at 0.37-0.74 MBq, iv after 6 hrs; type: ADME, organism-based; conditions: in vivo
In short: (§2)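 Female C57BL/6J mice (15-18 g) were given B16F0 cells subcutaneously in the left flank (0.1 mL of 3 × 10⁶ viable cells/mL in Ca²⁺/Mg²⁺-free PBS) at 6-7 weeks and used after ten days. [¹²³I]benzamide (0.37-0.74 MBq, 100 µL, saline) was injected via the tail vein. Groups of n = 5 were killed by CO₂ and cervical dislocation. Organs were weighed and γ-counted, and the carcass was counted too.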

Kidney [5] = assay: Biodistribution in kidney of B16F0 tumor bearing C57BL/6J mouse at 0.37-0.74 MBq, iv after 6 hrs; type: ADME, organism-based; conditions: in vivo; in short: as §2
Blood [6] = assay: Biodistribution in blood of B16F0 tumor bearing C57BL/6J mouse at 0.37-0.74 MBq, iv after 1 hr; type: ADME, organism-based; conditions: in vivo; in short: as §2
Lung [7] = assay: Biodistribution in lung of B16F0 tumor bearing C57BL/6J mouse at 0.37-0.74 MBq, iv after 24 hrs; type: ADME, organism-based; conditions: in vivo; in short: as §2
Liver [8] = assay: Biodistribution in liver of B16F0 tumor bearing C57BL/6J mouse at 0.37-0.74 MBq, iv after 24 hrs; type: ADME, organism-based; conditions: in vivo; in short: as §2
Kidney [9] = assay: Biodistribution in kidney of B16F0 tumor bearing C57BL/6J mouse at 0.37-0.74 MBq, iv after 24 hrs; type: ADME, organism-based; conditions: in vivo; in short: as §2
Blood [10] = assay: Biodistribution in blood of B16F0 tumor bearing C57BL/6J mouse at 0.37-0.74 MBq, iv after 6 hrs; type: ADME, organism-based; conditions: in vivo; in short: as §2
Liver [11] = assay: Biodistribution in liver of B16F0 tumor bearing C57BL/6J mouse at 0.37-0.74 MBq, iv after 72 hrs; type: ADME, organism-based; conditions: in vivo; in short: as §2
[12] = Biodistribution in melanoma of B16F0 tumor bearing C57BL/6J mouse at 0.37-0.74 MBq, iv after 6 hrs; type: ADME, organism-based, B16-F0; conditions: in vivo
In short: (§3)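 Female C57BL/6J mice (15-18 g) carrying s.c. B16F0 flank tumors (0.1 mL of 3 × 10⁶ viable cells per mL in Ca²⁺/Mg²⁺-free PBS, inoculated at 6-7 weeks, used 10 days later). [¹²³I]tracer 0.37-0.74 MBq in saline, 100 µL, tail-vein i.v. Groups of n = 5 killed at 1-72 h. Organs weighed and γ-counted, carcass activity also counted, values as %ID/g.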

Kidney [13] = assay: Biodistribution in kidney of B16F0 tumor bearing C57BL/6J mouse at 0.37-0.74 MBq, iv after 48 hrs; type: ADME, organism-based; conditions: in vivo; in short: as §2
Heart [14] = assay: Biodistribution in heart of B16F0 tumor bearing C57BL/6J mouse at 0.37-0.74 MBq, iv after 1 hr; type: ADME, organism-based; conditions: in vivo; in short: as §2
[15] = Biodistribution in melanoma of B16F0 tumor bearing C57BL/6J mouse at 0.37-0.74 MBq, iv after 72 hrs; type: ADME, organism-based, B16-F0; conditions: in vivo; in short: as §3
Lung [16] = assay: Biodistribution in lung of B16F0 tumor bearing C57BL/6J mouse at 0.37-0.74 MBq, iv after 48 hrs; type: ADME, organism-based; conditions: in vivo; in short: as §2
Liver [17] = assay: Biodistribution in liver of B16F0 tumor bearing C57BL/6J mouse at 0.37-0.74 MBq, iv after 1 hr; type: ADME, organism-based; conditions: in vivo; in short: as §2
Heart [18] = assay: Biodistribution in heart of B16F0 tumor bearing C57BL/6J mouse at 0.37-0.74 MBq, iv after 72 hrs; type: ADME, organism-based; conditions: in vivo; in short: as §2
[19] = Biodistribution in melanoma of B16F0 tumor bearing C57BL/6J mouse at 0.37-0.74 MBq, iv after 24 hrs; type: ADME, organism-based, B16-F0; conditions: in vivo; in short: as §2
Blood [20] = assay: Biodistribution in blood of B16F0 tumor bearing C57BL/6J mouse at 0.37-0.74 MBq, iv after 72 hrs; type: ADME, organism-based; conditions: in vivo; in short: as §2
Brain [21] = assay: Biodistribution in brain of B16F0 tumor bearing C57BL/6J mouse at 0.37-0.74 MBq, iv after 48 hrs; type: ADME, organism-based; conditions: in vivo; in short: as §2
Heart [22] = assay: Biodistribution in heart of B16F0 tumor bearing C57BL/6J mouse at 0.37-0.74 MBq, iv after 48 hrs; type: ADME, organism-based; conditions: in vivo; in short: as §2
Blood [23] = assay: Biodistribution in blood of B16F0 tumor bearing C57BL/6J mouse at 0.37-0.74 MBq, iv after 48 hrs; type: ADME, organism-based; conditions: in vivo; in short: as §2
Kidney [24] = assay: Biodistribution in kidney of B16F0 tumor bearing C57BL/6J mouse at 0.37-0.74 MBq, iv after 72 hrs; type: ADME, organism-based; conditions: in vivo; in short: as §2
Heart [25] = assay: Biodistribution in heart of B16F0 tumor bearing C57BL/6J mouse at 0.37-0.74 MBq, iv after 6 hrs; type: ADME, organism-based; conditions: in vivo; in short: as §2
Kidney [26] = assay: Biodistribution in kidney of B16F0 tumor bearing C57BL/6J mouse at 0.37-0.74 MBq, iv after 1 hr; type: ADME, organism-based; conditions: in vivo; in short: as §2
Liver [27] = assay: Biodistribution in liver of B16F0 tumor bearing C57BL/6J mouse at 0.37-0.74 MBq, iv after 6 hrs; type: ADME, organism-based; conditions: in vivo; in short: as §2
Brain [28] = assay: Biodistribution in brain of B16F0 tumor bearing C57BL/6J mouse at 0.37-0.74 MBq, iv after 24 hrs; type: ADME, organism-based; conditions: in vivo; in short: as §2
Heart [29] = assay: Biodistribution in heart of B16F0 tumor bearing C57BL/6J mouse at 0.37-0.74 MBq, iv after 24 hrs; type: ADME, organism-based; conditions: in vivo; in short: as §2
[30] = Biodistribution in melanoma of B16F0 tumor bearing C57BL/6J mouse at 0.37-0.74 MBq, iv after 48 hrs; type: ADME, organism-based, B16-F0; conditions: in vivo; in short: as §2
Liver [31] = assay: Biodistribution in liver of B16F0 tumor bearing C57BL/6J mouse at 0.37-0.74 MBq, iv after 48 hrs; type: ADME, organism-based; conditions: in vivo; in short: as §2
Brain [32] = assay: Biodistribution in brain of B16F0 tumor bearing C57BL/6J mouse at 0.37-0.74 MBq, iv after 1 hr; type: ADME, organism-based; conditions: in vivo; in short: as §2
Brain [33] = assay: Biodistribution in brain of B16F0 tumor bearing C57BL/6J mouse at 0.37-0.74 MBq, iv after 6 hrs; type: ADME, organism-based; conditions: in vivo; in short: as §2
Lung [34] = assay: Biodistribution in lung of B16F0 tumor bearing C57BL/6J mouse at 0.37-0.74 MBq, iv after 1 hr; type: ADME, organism-based; conditions: in vivo; in short: as §2
[35] = Biodistribution in melanoma of B16F0 tumor bearing C57BL/6J mouse at 0.37-0.74 MBq, iv after 1 hr; type: ADME, organism-based, B16-F0; conditions: in vivo; in short: as §2
Blood [36] = assay: Biodistribution in blood of B16F0 tumor bearing C57BL/6J mouse at 0.37-0.74 MBq, iv after 24 hrs; type: ADME, organism-based; conditions: in vivo; in short: as §2

Sequence of Sigma non-opioid intracellular receptor 1 (Q60492 whole entry): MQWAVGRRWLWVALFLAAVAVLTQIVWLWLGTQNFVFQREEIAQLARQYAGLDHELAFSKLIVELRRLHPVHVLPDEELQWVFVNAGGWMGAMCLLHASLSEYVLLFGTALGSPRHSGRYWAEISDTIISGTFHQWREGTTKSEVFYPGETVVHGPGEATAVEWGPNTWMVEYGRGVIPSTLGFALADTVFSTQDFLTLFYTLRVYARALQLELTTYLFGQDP

COc1cc(NC(C)=O)c(I)cc1C(=O)NCCCCN(C)C(C)C
Ki [1]: 5.2 µM
Ki [2]: 5.4 µM
logD [3]: 0.75

CCN(CC)CCNC(=O)c1cc([123I])c(NC(C)=O)cc1OC
Drug uptake (Lung [4]): 0.4 % ID/g
Drug uptake (Kidney [5]): 0.44 % ID/g
Drug uptake (Blood [6]): 0.98 % ID/g
Drug uptake (Lung [7]): 0.09 % ID/g
Drug uptake (Liver [8]): 1.1 % ID/g
Drug uptake (Kidney [9]): 0.08 % ID/g
Drug uptake (Blood [10]): 0.35 % ID/g
Drug uptake (Liver [11]): 0.28 % ID/g
Drug uptake [12]: 8.5 % ID/g
Drug uptake (Kidney [13]): 0.04 % ID/g
Drug uptake (Heart [14]): 0.79 % ID/g
Drug uptake [15]: 2.2 % ID/g
Drug uptake (Lung [16]): 0.07 % ID/g
Drug uptake (Liver [17]): 9 % ID/g
Drug uptake (Heart [18]): 0.18 % ID/g
Drug uptake [19]: 5.2 % ID/g
Drug uptake (Blood [20]): 0.06 % ID/g
Drug uptake (Brain [21]): 0.01 % ID/g
Drug uptake (Heart [22]): 0.07 % ID/g
Drug uptake (Blood [23]): 0.03 % ID/g
Drug uptake (Kidney [24]): 0.06 % ID/g
Drug uptake (Heart [25]): 0.31 % ID/g
Drug uptake (Kidney [26]): 2.3 % ID/g
Drug uptake (Liver [27]): 2.3 % ID/g
Drug uptake (Brain [28]): 0.01 % ID/g
Drug uptake (Heart [29]): 0.12 % ID/g
Drug uptake [30]: 3.4 % ID/g
Drug uptake (Liver [31]): 0.51 % ID/g
Drug uptake (Brain [32]): 0.13 % ID/g
Drug uptake (Brain [33]): 0.02 % ID/g
Drug uptake (Lung [34]): 1.3 % ID/g
Drug uptake [35]: 9.6 % ID/g
Drug uptake (Blood [36]): 0.08 % ID/g

Reference: ChEMBL document CHEMBL1146219, “Synthesis and evaluation of novel radioiodinated benzamides for malignant melanoma” (J Med Chem, 2007)
